Test results: PubChem BioAssay AID488898 (Broad Institute, 2010)
Results filed as inconclusive are left out. Active and inactive are the calls of the source.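 How the source made its calls: active means fitted half-maximal caspase rise reached at or below ten times the top valid dose; inconclusive means flat fit between 30 and 70 percent, or poor fit; inactive means the rest.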

Tested on: Bax/Bak-/- MEF caspase activation, CaspaseGlo luminescence, 3 h
Assay: caspase activation in Bax/Bak null MEFs, dose response, counter-screen for Bcl2-A1 inhibitor project, cell-based, mouse embryonic fibroblasts, dry powder (AID 488898)
Details: not given
Procedure, shortened: (§1)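 System: Bax/Bak double-knockout mouse embryonic fibroblasts, counterscreen cell line | Amount: 2500 cells per well | Buffer or medium: RPMI-1640 growth medium with 10% FBS | Timing: 3 h at 37 °C treatment, 1 h room-temperature read | Detection: Caspase-Glo luminescence for caspase activity | Measure: Caspase activation, flagging off-target or general toxicity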
Compound `Cc1cccc(NC(=O)/C(C#N)=C/c2cn(CC(=O)NCc3ccco3)c3ccccc23)c1` has an AC50 of 4.78 µM. `Cc1cc(C(=O)CCl)c(C)n1CCc1ccc(Cl)cc1` gave an AC50 of 13.3 µM. Work on `COc1ccc(N(C(=O)CCl)C(C(=O)NCCc2ccccc2)c2cccs2)cc1Cl` (centres undefined) yielded an AC50 of 24.9 µM.

Tested on: not listed separately
Assay: as above
Details: Bax/Bak-/- MEF caspase activation, CaspaseGlo luminescence, 3 h; at 135 µM (top of the series)
Procedure, shortened: as §1
In the case of `CC(=O)N[C@H]1[C@H](O[C@H]2CC[C@@]3(C)C(CC[C@]4(C)C3CC=C3[C@@H]5CC(C)(C)CC[C@]5(C(=O)OC5OCC(O)C(O)C5O)C(O)C[C@]34C)C2(C)C)O[C@H](COC2OCC(O)C(OC3OCC(O)C(O)C3O)C2O)[C@@H](O[C@@H]2O[C@@H](C)[C@H](O)[C@@H](O)[C@H]2O[C@@H]2O[C@@H](C)[C@H](O)[C@@H](O)[C@H]2O)[C@@H]1O` (some centres undefined), the caspase activation is reported as -0.158% (inactive).

Same assay, conditions: Bax/Bak-/- MEF caspase activation, CaspaseGlo luminescence, 3 h; at 150 µM (top of the series)
For `Cc1ccc(Sc2c([N+](=O)[O-])c(=O)n(C)c3ccccc23)cc1`, the caspase activation was 1% (inactive). With `CC(=O)OC(C)(C)/C=C/C(=O)[C@](C)(O)C1[C@H](O)C[C@@]2(C)C3CC=C4C(C[C@H](O)C(=O)C4(C)C)[C@]3(C)C(=O)C[C@]12C` (some centres undefined) the caspase activation was 0.556% (inactive). For `COc1cccc(C(=O)C(C#N)=C(SC)SC)c1`, the caspase activation was 0.208% (inactive). In the case of `Cc1c(CCOC(=O)c2ccc(N3CCOCC3)c([N+](=O)[O-])c2)sc[n+]1CC#N`, the caspase activation is reported as 0.688% (inactive). In the case of `Cc1cccc(CS(=O)(=O)c2ncc(Cl)c(C(=O)Nc3nnc(C(C)C)s3)n2)c1`, the caspase activation is reported as -0.163% (inactive). With `CC(C)(C)n1nc(-c2ccc(Cl)cc2)c2c(N)ncnc21` the caspase activation was 2.79% (inactive). For `CCc1cc2c(=O)c(-c3cnn(-c4ccccc4)c3)c(C)oc2cc1OCC(=O)Nc1cccc(C)c1`, the caspase activation was 0.45% (inactive). For `C=C1[C@@H](C)[C@H]2[C@H](Cc3ccccc3)NC(=O)[C@]23OC(=O)/C=C\[C@H](O)CCC[C@@H](C)C/C=C/[C@H]3[C@@H]1O`, the caspase activation was 0.116% (inactive). For `CCOC(=O)CSC1=N/C(=C/c2ccc(-n3cncn3)cc2)C(=O)N1C(C)=O`, the caspase activation was -0.0192% (inactive). For `O=C(CCl)N=c1sccn1Cc1ccccc1Cl`, the caspase activation was 0.854% (inactive). With `CCc1nnc(NC(=O)c2nc(S(=O)(=O)Cc3ccccc3)ncc2Cl)s1` the caspase activation was -0.106% (inactive). In the case of `C=C1[C@@H](C)[C@H]2[C@H](Cc3ccccc3)NC(=O)[C@]23[C@H](OC(C)=O)/C=C/[C@](C)(O)C(=O)[C@@H](C)C/C=C/[C@H]3[C@@H]1O`, the caspase activation is reported as 0.127% (inactive). In the case of `O=C(Oc1cccc(/C=N/Nc2nc(Nc3ccccc3)nc(N3CCOCC3)n2)c1)c1ccco1`, the caspase activation is reported as 0.146% (inactive). For `Nc1nc(F)nc2c1ncn2[C@@H]1O[C@H](CO)[C@@H](O)[C@H]1O`, the caspase activation was -0.0553% (inactive). For `COc1cc(/C=C(/C#N)c2nc3ccccc3[nH]2)ccc1OCC(=O)Nc1ccccc1C(C)C`, the caspase activation was 1.27% (inactive). With `Cn1c(=NC(=O)CCl)sc2ccccc21` the caspase activation was 0.685% (inactive). In the case of `Cc1c(C=O)c(C=O)c(C)n1Cc1ccccc1`, the caspase activation is reported as 1.17% (inactive). In the case of `C/C1=C/C(=O)O[C@@H]2C[C@@H](CC[C@H](C)/C=C\CC1)O[C@@](O)(C1CSC(=O)N1)C2` (some centres undefined), the caspase activation is reported as 1.16% (inactive). For `CCSc1nnc(NC(=O)c2nc(S(=O)(=O)Cc3ccc(F)cc3)ncc2Cl)s1`, the caspase activation was -0.717% (inactive). With `Cc1ccc(CS(=O)(=O)c2ncc(Cl)c(C(=O)Nc3nnc(C(C)C)s3)n2)cc1` the caspase activation was -0.479% (inactive).
